Key:
Assay type in all cases: functional
Plasmodium berghei [1] = test: Change in mean survival time of Plasmodium berghei infected mice (Mus musculus) on 1.25 mg/kg subcutaneous dose
Plasmodium berghei [2] = test: Difference in mean survival time of Plasmodium berghei infected mice (Mus musculus) after 10 mg/kg subcutaneous dose
Plasmodium berghei [3] = test: Change in mean survival time of Plasmodium berghei infected mice (Mus musculus) after […] subcutaneous dose
Plasmodium berghei [4] = test: Change in mean survival time for control (average 6.2 days) versus treated mice (Mus musculus) after 20 mg/kg subcutaneous dose
Plasmodium berghei [5] = test: Change in mean survival time for control (average 6.2 days) versus treated mice (Mus musculus) after 320 mg/kg subcutaneous dose
Plasmodium berghei [6] = test: Change in mean survival time for control (average 6.2 days) versus treated mice (Mus musculus) after 40 mg/kg subcutaneous dose
Plasmodium berghei [7] = test: Change in mean survival time of Plasmodium berghei infected mice (Mus musculus) after 5 mg/kg subcutaneous dose
Plasmodium berghei [8] = test: Change in mean survival time in control (average 6.2 days) versus treated mice (Mus musculus) after 80 mg/kg subcutaneous dose
Plasmodium berghei [9] = test: (§1) Change in mean survival time for control (average 6.2 days) versus treated mice (Mus musculus) 72 hrs after […] subcutaneous dose
Plasmodium berghei [10] = test: as §1; remark: listed apart in the source
Mus musculus [11] = test: Antimalarial activity of compound administered as a single subcutaneous dose of 10mg/kg, 72 hrs post infection measured as number of mice (Mus musculus) surviving at 60 days post infection
In short: (§2)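 Mice were infected with a normal drug-sensitive Plasmodium berghei strain. At 72 h postinfection each received one subcutaneous dose of compound dissolved or suspended in peanut oil, in five-mouse groups per dose. The read-out was the number of mice alive at 60 days postinfection, which were scored as cured.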

Plasmodium berghei [12] = test: Antimalarial activity as 60-day survivors in Plasmodium berghei infected mice (Mus musculus) after single 160mg/kg subcutaneous dose 72 hr post infection; in short: as §2
Plasmodium berghei [13] = test: Antimalarial activity as 60-day survivors in infected mice (Mus musculus) after single 20 mg/kg subcutaneous dose 72hr post infection; in short: as §2
Plasmodium berghei [14] = test: Antimalarial activity as 60-day survivors in infected mice (Mus musculus) after single 320mg/kg subcutaneous dose 72 hr post infection; in short: as §2
Mus musculus [15] = test: Antimalarial activity, administered as a single subcutaneous dose of 40 mg/kg, 72 hrs post infection measured as number of mice (Mus musculus) surviving at 60 days post infection; in short: as §2
Mus musculus [16] = test: Antimalarial activity, administered as a single subcutaneous dose of 640 mg/kg, 72 hrs post infection measured as number of mice (Mus musculus) surviving at 60 days post infection; in short: as §2
Mus musculus [17] = test: Antimalarial activity, administered as a single subcutaneous dose of 80 mg/kg, 72 hrs post infection measured as number of mice (Mus musculus) surviving at 60 days post infection; in short: as §2
Plasmodium berghei [18] = test: Antimalarial activity in primary screen
Plasmodium berghei [19] = test: Change in mean survival time for control (average 6.2 days) versus treated mice (Mus musculus) 72 hrs after 5 mg/kg subcutaneous dose
Plasmodium berghei [20] = test: Change in mean survival time for control (average 6.2 days) versus treated mice (Mus musculus) 72 hrs after 640 mg/kg subcutaneous dose
Plasmodium berghei [21] = test: Change in mean survival time for control (average of 6.2 days) versus treated mice (Mus musculus) 72 hrs after 80 mg/kg subcutaneous dose
Plasmodium berghei [22] = test: Change in mean survival time for control (average 6.2 days) versus treated mice (Mus musculus) 72 hrs after 10 mg/kg subcutaneous dose
Plasmodium berghei [23] = test: Change in mean survival time for control (average 6.2 days) versus treated mice (Mus musculus) 72 hrs after 160 mg/kg subcutaneous dose
Plasmodium berghei [24] = test: Change in mean survival time for control (average 6.2 days) versus treated mice (Mus musculus) 72 hrs after […] subcutaneous dose
Plasmodium berghei [25] = test: Change in mean survival time for control (average 6.2 days) versus treated mice (Mus musculus) 72 hrs after 20 mg/kg subcutaneous dose
Plasmodium berghei [26] = test: Change in mean survival time for control (average 6.2 days) versus treated mice (Mus musculus) 72 hrs after 320 mg/kg subcutaneous dose
Plasmodium berghei [27] = test: Difference in mean survival time in mice (Mus musculus) (control = 6.2 days) after single 40mg/kg subcutaneous dose 72hr post infection
Mus musculus [28] = test: Antimalarial activity of compound administered as a single subcutaneous dose of 5mg/kg, 72-h postinfection measured as number of mice (Mus musculus) surviving at 60 days postinfection; in short: as §2
Plasmodium berghei [29] = test: Change in mean survival time for control (average 6.2 days) versus treated mice (Mus musculus) after 160 mg/kg subcutaneous dose

For CN(C)Cc1cc(Nc2cc[n+]([O-])c3cc(Cl)ccc23)cc(-c2ccc(Cl)cc2)c1O, which “Delta MST” value (Plasmodium berghei [1]) is on record?
Its value is 0 days.

What about the “Delta MST” value (Plasmodium berghei [2]) of the same compound?
Its value is 17.8 days.

What about the “Delta MST” value (Plasmodium berghei [3]) of the same compound?
Its value is 5 days.

What about the “Delta MST” value (Plasmodium berghei [4]) of the same compound?
Its value is 27.8 days.

What about the “Delta MST” value (Plasmodium berghei [5]) of the same compound?
Its value is 17.9 days.

What about the “Delta MST” value (Plasmodium berghei [6]) of the same compound?
The value was 26.3 days.

And the “Delta MST” value (Plasmodium berghei [7])?
The value was 17.6 days.

And the “Delta MST” value (Plasmodium berghei [8])?
Its value is 21.9 days.

What about the “Delta MST” value (Plasmodium berghei [9]) of the same compound?
The value was 20.7 days.

What about the “Delta MST” value (Plasmodium berghei [10]) of the same compound?
Its value is 0 days.

And the “No. of mice cured” value (Mus musculus [11])?
Its value is 1.

And the “No. of mice cured” value (Plasmodium berghei [12])?
Its value is 5.

What about the “No. of mice cured” value (Plasmodium berghei [13]) of the same compound?
The value was 3.

What about the “No. of mice cured” value (Plasmodium berghei [14]) of the same compound?
Its value is 3.

And the “No. of mice cured” value (Mus musculus [15])?
Its value is 3.

And the “No. of mice cured” value (Mus musculus [16])?
The value was 1.

And the “No. of mice cured” value (Mus musculus [17])?
Its value is 3.

CCN(CC)Cc1cc(Nc2ccnc3cc(Cl)ccc23)cc(-c2cccc(F)c2F)c1O was tested. Which ED30 (Plasmodium berghei [18]) did it give?
The ED30 was 8.7 mg/kg.

And the “Delta MST” value (Plasmodium berghei [19])?
Its value is 13.7 days.

What about the “Delta MST” value (Plasmodium berghei [20]) of the same compound?
The value was 19.8 days.

What about the “Delta MST” value (Plasmodium berghei [21]) of the same compound?
The value was 33.3 days.

And the “Delta MST” value (Plasmodium berghei [10])?
The value was 0.7 days.

And the “Delta MST” value (Plasmodium berghei [22])?
Its value is 16.7 days.

What about the “Delta MST” value (Plasmodium berghei [23]) of the same compound?
The value was 35.1 days.

What about the “Delta MST” value (Plasmodium berghei [24]) of the same compound?
Its value is 6.7 days.

What about the “Delta MST” value (Plasmodium berghei [25]) of the same compound?
The value was 22.2 days.

What about the “Delta MST” value (Plasmodium berghei [26]) of the same compound?
Its value is 19.8 days.

What about the “Delta MST” value (Plasmodium berghei [27]) of the same compound?
The value was 39.4 days.

What about the “No. of mice cured” value (Mus musculus [11]) of the same compound?
The value was 1.

What about the “No. of mice cured” value (Plasmodium berghei [12]) of the same compound?
Its value is 2.

What about the “No. of mice cured” value (Plasmodium berghei [13]) of the same compound?
Its value is 2.

And the “No. of mice cured” value (Plasmodium berghei [14])?
The value was 4.

What about the “No. of mice cured” value (Mus musculus [15]) of the same compound?
Its value is 3.

What about the “No. of mice cured” value (Mus musculus [16]) of the same compound?
The value was 4.

And the “No. of mice cured” value (Mus musculus [17])?
Its value is 3.

Which results are given for CCN(CC)Cc1cc(Nc2cc[n+]([O-])c3cc(Cl)ccc23)cc(-c2ccc(Cl)cc2)c1O?
ED30 (Plasmodium berghei [18]): 9.2 mg/kg; Delta MST (Plasmodium berghei [1]): 0.7 days; Delta MST (Plasmodium berghei [2]): 14.2 days; Delta MST (Plasmodium berghei [3]): 1.3 days; Delta MST (Plasmodium berghei [4]): 20.9 days; Delta MST (Plasmodium berghei [6]): 36.9 days; Delta MST (Plasmodium berghei [7]): 5.7 days; No. of mice cured (Mus musculus [11]): 2; No. of mice cured (Plasmodium berghei [12]): 5; No. of mice cured (Plasmodium berghei [13]): 3; No. of mice cured (Plasmodium berghei [14]): 5; No. of mice cured (Mus musculus [15]): 4; No. of mice cured (Mus musculus [16]): 5; No. of mice cured (Mus musculus [17]): 5

How did the ED30 (Plasmodium berghei [18]) turn out when CCN(CC)Cc1cc(Nc2ccnc3cc(Cl)ccc23)cc(-c2cccc(F)c2)c1O was run?
The ED30 was 12.4 mg/kg.

And the “Delta MST” value (Plasmodium berghei [19])?
The value was 5.6 days.

And the “Delta MST” value (Plasmodium berghei [20])?
The value was 15.8 days.

What about the “Delta MST” value (Plasmodium berghei [21]) of the same compound?
The value was 12.8 days.

What about the “Delta MST” value (Plasmodium berghei [10]) of the same compound?
Its value is 0.4 days.

What about the “Delta MST” value (Plasmodium berghei [22]) of the same compound?
Its value is 23.2 days.

And the “Delta MST” value (Plasmodium berghei [23])?
The value was 14.8 days.

What about the “Delta MST” value (Plasmodium berghei [24]) of the same compound?
Its value is 1.8 days.

And the “Delta MST” value (Plasmodium berghei [25])?
Its value is 23.6 days.

What about the “Delta MST” value (Plasmodium berghei [26]) of the same compound?
The value was 13.8 days.

And the “Delta MST” value (Plasmodium berghei [27])?
The value was 25.1 days.

What about the “No. of mice cured” value (Plasmodium berghei [12]) of the same compound?
The value was 3.

What about the “No. of mice cured” value (Plasmodium berghei [13]) of the same compound?
Its value is 2.

And the “No. of mice cured” value (Plasmodium berghei [14])?
The value was 1.

What about the “No. of mice cured” value (Mus musculus [15]) of the same compound?
The value was 3.

And the “No. of mice cured” value (Mus musculus [28])?
The value was 1.

What about the “No. of mice cured” value (Mus musculus [16]) of the same compound?
Its value is 3.

What about the “No. of mice cured” value (Mus musculus [17]) of the same compound?
The value was 2.

Which ED30 (Plasmodium berghei [18]) does the source give for CCN(CC)Cc1cc(Nc2cc[n+]([O-])c3cc(Cl)ccc23)cc(-c2ccc(C(F)(F)F)cc2)c1O here?
Its ED30 is 7.4 mg/kg.

What about the “Delta MST” value (Plasmodium berghei [1]) of the same compound?
Its value is 0.2 days.

What about the “Delta MST” value (Plasmodium berghei [2]) of the same compound?
Its value is 27.9 days.

What about the “Delta MST” value (Plasmodium berghei [29]) of the same compound?
The value was 13.2 days.

What about the “Delta MST” value (Plasmodium berghei [3]) of the same compound?
The value was 2.6 days.

What about the “Delta MST” value (Plasmodium berghei [4]) of the same compound?
Its value is 33.6 days.

What about the “Delta MST” value (Plasmodium berghei [5]) of the same compound?
Its value is 12.7 days.

What about the “Delta MST” value (Plasmodium berghei [6]) of the same compound?
The value was 28.6 days.

And the “Delta MST” value (Plasmodium berghei [7])?
Its value is 13.6 days.

And the “Delta MST” value (Plasmodium berghei [8])?
The value was 19.7 days.

And the “Delta MST” value (Plasmodium berghei [9])?
The value was 16.5 days.

And the “No. of mice cured” value (Mus musculus [11])?
The value was 1.

And the “No. of mice cured” value (Plasmodium berghei [12])?
Its value is 3.

What about the “No. of mice cured” value (Plasmodium berghei [13]) of the same compound?
Its value is 2.

What about the “No. of mice cured” value (Plasmodium berghei [14]) of the same compound?
Its value is 2.

What about the “No. of mice cured” value (Mus musculus [15]) of the same compound?
Its value is 2.

What about the “No. of mice cured” value (Mus musculus [16]) of the same compound?
Its value is 1.

What about the “No. of mice cured” value (Mus musculus [17]) of the same compound?
The value was 3.

What does the source list for CCN(CC)Cc1cc(Nc2ccnc3cc(Cl)ccc23)cc(-c2ccc(C(F)(F)F)cc2)c1O?
ED30 (Plasmodium berghei [18]): 9.8 mg/kg; Delta MST (Plasmodium berghei [19]): 11 days; Delta MST (Plasmodium berghei [20]): 17 days; Delta MST (Plasmodium berghei [21]): 12 days; Delta MST (Plasmodium berghei [10]): 0 days; Delta MST (Plasmodium berghei [22]): 18.9 days; Delta MST (Plasmodium berghei [23]): 11.9 days; Delta MST (Plasmodium berghei [24]): 2 days; Delta MST (Plasmodium berghei [25]): 19.4 days; Delta MST (Plasmodium berghei [26]): 10.1 days; Delta MST (Plasmodium berghei [27]): 13 days; No. of mice cured (Mus musculus [11]): 1; No. of mice cured (Plasmodium berghei [13]): 2; No. of mice cured (Mus musculus [15]): 2; No. of mice cured (Mus musculus [16]): 1; No. of mice cured (Mus musculus [17]): 2
